Compound activity as filed in PubChem.
MsrA inh – inhibits bovine methionine sulfoxide reductase A; purified bovine MsrA, absorbance read-out; inhibition, % at 15.5 µM; 0.75% of 360,000 active; AID 651718; in the data active = inhibition above about 4.5%;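 also: 0% = vehicle wells with enzyme and 100% = reference inhibitor wells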
MC4R antag cAMP – blocks human MC4R cAMP signaling | MC4R-expressing cells, MTII-stimulated cAMP, LANCE TR-FRET | 0.48% of 360,000 active | AID 540295 | inhibition, % at 6.5 µM;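 active = inhibition above its plate's cutoff, the mean of tested wells on that plate plus 3 SD, cut at about 29% in these data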;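 also: 0% = Melanotan II alone and 100% = Melanotan II plus saturating MCL0020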
Target sequence (P32245 whole entry, looked up): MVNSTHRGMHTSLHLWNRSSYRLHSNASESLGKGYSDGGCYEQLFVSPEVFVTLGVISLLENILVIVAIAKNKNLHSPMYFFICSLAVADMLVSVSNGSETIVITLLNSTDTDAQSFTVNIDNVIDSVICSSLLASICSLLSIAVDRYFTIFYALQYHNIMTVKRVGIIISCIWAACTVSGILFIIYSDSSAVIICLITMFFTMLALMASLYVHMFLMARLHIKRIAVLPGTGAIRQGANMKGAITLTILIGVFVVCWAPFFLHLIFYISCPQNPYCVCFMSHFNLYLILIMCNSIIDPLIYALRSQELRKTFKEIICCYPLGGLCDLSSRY
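Material: human MC4R-expressing U2OS cells. Probe or stimulus: Melanotan II challenge. Dosing: 6.5 µM single dose. Times: 30-min compound, 1-h challenge, 1-h detection, room temperature. Technique: TR-FRET with Eu-cAMP and labeled anti-cAMP, 671 nm. Replication: singlicate.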
MC4R barr agon – activates human MC4R beta-arrestin recruitment; P32245; U2OS MC4R beta-arrestin complementation, luminescence; percent of melanotan II response, DMSO zero; activation, % at 8.9 µM; 0.98% of 360,000 active;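 active = activation above a per-plate cutoff, the mean activation of sample wells on that plate plus 3 SD, cut at about 8% in these data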
bovine MsrA act – activators of bovine methionine sulfoxide reductase A; 0.3% of 360,000 active; AID 602163; activation, % at 10.6 µM; purified bovine MsrA, absorbance read-out; in the data active = activation above about 7.5%;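 also: 0% = vehicle and 100% = reference activator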
MsrA activ conf – bovine methionine sulfoxide reductase A activation confirmed; shares compounds with bovine MsrA act; purified bovine MsrA, absorbance read-out; activation, % at 10.6 µM; 12% of 1,000 active; AID 602270; in the data active = activation above about 4%;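 also: enzyme coupled to thioredoxin and thioredoxin reductase with NADPH; 0% = vehicle wells and 100% = reference activator wells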
Numbers without * were called inactive. Most compounds without a hit are left out; they make up all but 2.3% or so of the library.

`Cc1ccc(-c2ccnc(=S)[nH]2)cc1` gave MsrA inh -0.4, MC4R antag cAMP 5.3, MC4R barr agon -0.5, bovine MsrA act 9.4* and MsrA activ conf 6.2*.
For COc1ccc(C(C)=O)cc1CN1C(=O)C(C)N(c2ccc(C)cc2)C1=O (stereo unspecified) the results were MsrA inh 1.2, MC4R antag cAMP -2.2, MC4R barr agon -1.6, bovine MsrA act 9.0* and MsrA activ conf -2.5.
Screening Cc1cc(C)nc(Nc2nc(C(N)Cc3ccc(F)cc3)cs2)n1 (stereo unspecified) returned MsrA inh -0.2, MC4R antag cAMP -3.2, MC4R barr agon 1.0 and bovine MsrA act 1.0.
For O=C(Nc1cccc(Cl)c1)C1CCN(C(=O)c2cccs2)CC1 the results were MsrA inh -0.2, MC4R antag cAMP -2.2, MC4R barr agon -2.1 and bovine MsrA act -2.4.
Screening CCC(C)(C)NC(=O)C(c1ccco1)N(C(=O)CNC(=O)c1cccs1)c1cccnc1 (stereo unspecified) returned MsrA inh 2.9, MC4R antag cAMP 5.0, MC4R barr agon 2.5 and bovine MsrA act -1.1.
COC(=O)c1ccc(/C=C2/SC(=S)N(CCC(=O)NCCCN3CCOCC3)C2=O)cc1 was read as MsrA inh 0.7, MC4R antag cAMP -14.8, MC4R barr agon -1.8, bovine MsrA act 8.1* and MsrA activ conf -3.2.
Screening CCC/C=N/NC(=O)c1ccc(F)cc1 returned MsrA inh -0.9, MC4R antag cAMP 1.5, MC4R barr agon -1.7 and bovine MsrA act -3.2.
`O=c1c2cc([N+](=O)[O-])ccc2sn1-c1ccccc1` gave MsrA inh 3.4, MC4R antag cAMP 5.0, MC4R barr agon -2.9, bovine MsrA act 9.8* and MsrA activ conf 7.5*.
`Nc1nc(Nc2cccc3ccccc23)nc(C2CCCC2=O)n1` (stereo unspecified) gave MsrA inh 1.4.
`O=C(NN1C(=O)c2cc(Br)ccc2NC1c1cc(Br)cc(Br)c1O)c1ccncc1` (stereo unspecified) gave MsrA inh 0.2, MC4R antag cAMP -3.3, MC4R barr agon 1.3, bovine MsrA act 8.9* and MsrA activ conf -4.2.
Screening CCOC(=O)c1nccnc1C(=O)Nc1ccc(C(F)(F)F)cc1 returned MsrA inh 0.8, MC4R antag cAMP 4.7, MC4R barr agon -1.6 and bovine MsrA act -4.4.
For CCOCCC(=O)Nc1ccc2c(c1)c(=O)n(C)n2-c1ccccc1F the results were MsrA inh 0.3, MC4R antag cAMP -0.9, MC4R barr agon -0.1, bovine MsrA act 10.4* and MsrA activ conf 0.4.
Screening Cc1ccc(S(=O)(=O)NC2=C(N3CCN(Cc4ccccc4)CC3)C(=O)c3ccccc3C2=O)cc1 returned MsrA inh -0.9, MC4R antag cAMP -3.6, MC4R barr agon -4.3, bovine MsrA act 7.8* and MsrA activ conf -1.4.
Screening CCn1cc(C(=O)N2CCN(C(=O)c3ccco3)CC2)c2cc(OC)c(OC)cc2c1=O returned MsrA inh 1.0, MC4R antag cAMP 5.1, MC4R barr agon -0.4 and bovine MsrA act -1.7.
CCC(=O)N1CCc2cc(Br)cc(S(=O)(=O)CCC(=O)NCc3ccco3)c21 was read as MC4R antag cAMP 8.1, MC4R barr agon -0.6, bovine MsrA act 14.1* and MsrA activ conf 0.4.
Screening Cc1ccc(-n2cccc2/C=N/n2cnnc2)cc1Cl returned MsrA inh 2.9, MC4R antag cAMP 1.5, MC4R barr agon -3.4 and bovine MsrA act 0.4.
For Cc1ccc(C(=O)OCC(=O)NC2CCCCC2)cc1S(=O)(=O)N1CCCCC1 the results were MsrA inh -0.1, MC4R antag cAMP -4.2, MC4R barr agon -1.0, bovine MsrA act 8.4* and MsrA activ conf -2.4.
`CCc1noc(C)c1C(=O)N1CCN(S(=O)(=O)c2cccs2)CC1` gave MsrA inh -0.7, MC4R antag cAMP 8.3, MC4R barr agon -1.5, bovine MsrA act 10.0* and MsrA activ conf -0.9.
Screening COc1cc(Br)c(-c2sc(Nc3ccccc3)n[n+]2-c2ccc(F)cc2)cc1OC returned MsrA inh 1.2, MC4R antag cAMP 4.5, MC4R barr agon -1.4 and bovine MsrA act 0.1.
Cc1cccc(C)c1OCC(=O)NCc1ccccc1 was read as MsrA inh -0.7, MC4R antag cAMP 2.5, MC4R barr agon -2.7 and bovine MsrA act -4.1.
For COc1ccc(-c2cc(NC(C)=O)c3ncc(-c4ccccc4)n3c2)cc1OC the results were MsrA inh 2.1, MC4R antag cAMP -4.0, MC4R barr agon 5.4 and bovine MsrA act -10.7.
`COc1ccc(-c2cc(=O)oc(-c3cccc(C)c3)n2)cc1` gave MsrA inh 0.5, MC4R antag cAMP 2.8, MC4R barr agon -2.9, bovine MsrA act 11.9* and MsrA activ conf -3.1.
Screening O=c1ccc2ccccc2c2ccccc12 returned MsrA inh 0.7 and bovine MsrA act -16.2.
S=C(NCCCN1CCOCC1)Nc1ccc(Cl)c(Cl)c1 was read as MsrA inh -0.8, MC4R antag cAMP 7.5, MC4R barr agon -2.1, bovine MsrA act 13.8* and MsrA activ conf -2.6.
For CCn1nc(C(=O)OCC(=O)Nc2ncc(Cl)c(C)c2Cl)c2ccccc2c1=O the results were MsrA inh 1.1, MC4R antag cAMP 13.5, MC4R barr agon 0.3, bovine MsrA act 18.6* and MsrA activ conf 0.0.
CCOc1ccc2nc(NC(=S)N(C)C)sc2c1 was read as MsrA inh 1.4, MC4R antag cAMP 14.5, MC4R barr agon -1.4, bovine MsrA act 8.1* and MsrA activ conf -7.4.
Screening COC(=O)c1ccc2[nH]cc(CCO)c2c1 returned MsrA inh -0.5, MC4R antag cAMP 3.4, MC4R barr agon -1.8 and bovine MsrA act -3.7.
Screening COc1cc(C[C@@H]2C(=O)OC[C@H]2Cc2ccc(OC)c(OC)c2)ccc1O returned MsrA inh 0.4, MC4R antag cAMP -2.2, MC4R barr agon -1.4, bovine MsrA act 11.3* and MsrA activ conf -1.3.
For CC1CCCN(S(=O)(=O)c2ccc(NC(=O)Cn3nnc(-c4ccccc4F)n3)cc2)C1 (stereo unspecified) the results were MsrA inh 0.8, MC4R antag cAMP 3.8, MC4R barr agon 2.9 and bovine MsrA act -0.9.
Screening CCC1=NN2C(=N)/C(=C/c3ccc(OS(=O)(=O)c4ccccc4)c(OC)c3)C(=O)N=C2S1 returned MsrA inh 0.0, MC4R antag cAMP 11.7, MC4R barr agon 1.6 and bovine MsrA act 1.0.
For COc1ccc(OCC(=O)Nc2c(Cl)ccc3nsnc23)cc1 the results were MsrA inh -0.1, MC4R antag cAMP 12.6, MC4R barr agon -4.3 and bovine MsrA act -3.5.
`C/C(N)=C(/C#N)C(=O)COC(=O)c1ccccc1C(=O)c1ccc(C)cc1` gave MsrA inh 0.9, MC4R antag cAMP 2.1, MC4R barr agon 0.5, bovine MsrA act 8.6* and MsrA activ conf 0.5.
O=C1NC(c2ccccc2)C(C(=O)c2cccs2)C(O)(C(F)(F)F)N1 (stereo unspecified) was read as MsrA inh 0.0, MC4R antag cAMP 9.1, MC4R barr agon 1.2 and bovine MsrA act 1.4.
Screening CC(Oc1ccccc1Cl)C(=O)N1CCOCC1 (stereo unspecified) returned MsrA inh -0.4, MC4R antag cAMP 0.3, MC4R barr agon -1.2, bovine MsrA act 10.6* and MsrA activ conf -1.9.
Screening COc1ccc(CN(Cc2cccnc2)S(=O)(=O)c2ccc(-n3cnnn3)c(OC)c2)cc1 returned MsrA inh -0.9, MC4R antag cAMP 9.2, MC4R barr agon -3.6, bovine MsrA act 8.1* and MsrA activ conf -1.1.
For O=C1C=C(c2c(O)ccc3ccccc23)c2ccccc2C1=O the results were MsrA inh -1.0, MC4R antag cAMP 11.2, MC4R barr agon 3.7, bovine MsrA act 21.4* and MsrA activ conf 12.1*.
